According to ChEMBL document CHEMBL5042469, “Unique Molecular Interaction with the Histone Deacetylase 6 Catalytic Tunnel: Crystallographic and Biological Characterization of a Model Chemotype” (J Med Chem, 2021):

Tests used:
[1] = molecular target: T1, Histone deacetylase 8 (Homo sapiens, UniProt Q9BY41); assay: Inhibition of full length human HDAC8 using FAM-labeled acetylated peptide as substrate by electrophoretic mobility shift assay
T1 sequence (Q9BY41 whole entry): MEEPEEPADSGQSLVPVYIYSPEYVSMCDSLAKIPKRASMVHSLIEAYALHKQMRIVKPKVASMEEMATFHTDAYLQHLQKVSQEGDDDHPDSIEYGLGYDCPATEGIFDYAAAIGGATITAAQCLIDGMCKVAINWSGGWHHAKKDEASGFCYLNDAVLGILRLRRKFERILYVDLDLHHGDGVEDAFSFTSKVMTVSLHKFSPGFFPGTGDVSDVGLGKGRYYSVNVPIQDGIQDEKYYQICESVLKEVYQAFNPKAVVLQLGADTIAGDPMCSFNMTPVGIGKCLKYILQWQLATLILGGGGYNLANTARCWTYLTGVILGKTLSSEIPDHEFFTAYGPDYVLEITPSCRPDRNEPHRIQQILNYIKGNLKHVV
Method in brief: (§1)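 Full-length human HDAC isoform enzymatic assay by electrophoretic mobility shift, using a FAM-labelled acetylated peptide substrate. […] Values are the mean of duplicate experiments with 95% confidence intervals.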

[2] = molecular target: T2, Histone deacetylase 11 (Homo sapiens, UniProt Q96DB2); assay: Inhibition of full length human HDAC11 using FAM-labeled acetylated peptide as substrate by electrophoretic mobility shift assay; method in brief: as §1
T2 sequence (Q96DB2 whole entry): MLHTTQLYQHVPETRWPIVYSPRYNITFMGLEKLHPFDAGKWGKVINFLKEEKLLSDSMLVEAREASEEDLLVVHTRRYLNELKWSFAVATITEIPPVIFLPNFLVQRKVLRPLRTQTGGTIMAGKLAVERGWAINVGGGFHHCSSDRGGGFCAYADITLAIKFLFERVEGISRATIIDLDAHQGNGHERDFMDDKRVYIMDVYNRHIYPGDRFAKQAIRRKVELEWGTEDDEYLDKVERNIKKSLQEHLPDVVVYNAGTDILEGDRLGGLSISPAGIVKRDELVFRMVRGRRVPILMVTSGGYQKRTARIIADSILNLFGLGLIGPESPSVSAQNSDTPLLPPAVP

[3] = molecular target: T3, Protein deacetylase HDAC6 (Homo sapiens, UniProt Q9UBN7); assay: Inhibition of full length human HDAC6 using FAM-labeled acetylated peptide as substrate by electrophoretic mobility shift assay
T3 sequence (Q9UBN7 whole entry): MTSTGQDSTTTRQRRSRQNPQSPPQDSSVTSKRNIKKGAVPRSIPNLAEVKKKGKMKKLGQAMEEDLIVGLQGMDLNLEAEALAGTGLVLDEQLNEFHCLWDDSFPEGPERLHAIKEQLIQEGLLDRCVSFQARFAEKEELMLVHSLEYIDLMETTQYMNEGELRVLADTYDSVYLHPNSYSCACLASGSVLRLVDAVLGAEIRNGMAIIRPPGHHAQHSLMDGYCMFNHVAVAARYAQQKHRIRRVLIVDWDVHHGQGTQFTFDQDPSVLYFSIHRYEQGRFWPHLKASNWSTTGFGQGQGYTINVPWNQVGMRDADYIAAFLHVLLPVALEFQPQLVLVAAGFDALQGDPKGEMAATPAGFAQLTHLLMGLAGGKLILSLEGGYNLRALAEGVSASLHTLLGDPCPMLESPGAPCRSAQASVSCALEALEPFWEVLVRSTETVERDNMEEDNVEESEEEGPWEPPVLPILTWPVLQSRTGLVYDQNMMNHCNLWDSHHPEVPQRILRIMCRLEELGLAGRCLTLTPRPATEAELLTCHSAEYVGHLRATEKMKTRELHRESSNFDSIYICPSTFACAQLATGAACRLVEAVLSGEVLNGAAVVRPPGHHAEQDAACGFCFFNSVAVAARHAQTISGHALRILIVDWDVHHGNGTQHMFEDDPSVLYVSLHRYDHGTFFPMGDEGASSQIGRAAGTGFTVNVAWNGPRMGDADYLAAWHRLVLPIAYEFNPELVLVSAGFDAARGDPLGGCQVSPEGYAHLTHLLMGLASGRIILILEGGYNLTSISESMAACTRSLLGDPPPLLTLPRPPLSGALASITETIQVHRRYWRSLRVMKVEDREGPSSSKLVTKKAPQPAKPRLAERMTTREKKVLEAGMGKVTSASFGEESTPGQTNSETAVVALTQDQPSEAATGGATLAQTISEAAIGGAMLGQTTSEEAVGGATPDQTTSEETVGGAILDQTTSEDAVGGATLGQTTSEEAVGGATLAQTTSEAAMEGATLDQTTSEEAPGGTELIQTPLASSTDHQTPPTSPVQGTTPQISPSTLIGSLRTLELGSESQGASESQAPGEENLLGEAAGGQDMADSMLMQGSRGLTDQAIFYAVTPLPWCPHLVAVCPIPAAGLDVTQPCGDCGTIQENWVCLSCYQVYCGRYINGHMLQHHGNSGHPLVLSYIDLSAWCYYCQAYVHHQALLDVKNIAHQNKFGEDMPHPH

[4] = molecular target: Histone deacetylase 3 (Homo sapiens, UniProt O15379); assay: Inhibition of full length human HDAC3 using FAM-labeled acetylated peptide as substrate by electrophoretic mobility shift assay; method in brief: as §1
Chain of Histone deacetylase 3 (O15379 whole entry): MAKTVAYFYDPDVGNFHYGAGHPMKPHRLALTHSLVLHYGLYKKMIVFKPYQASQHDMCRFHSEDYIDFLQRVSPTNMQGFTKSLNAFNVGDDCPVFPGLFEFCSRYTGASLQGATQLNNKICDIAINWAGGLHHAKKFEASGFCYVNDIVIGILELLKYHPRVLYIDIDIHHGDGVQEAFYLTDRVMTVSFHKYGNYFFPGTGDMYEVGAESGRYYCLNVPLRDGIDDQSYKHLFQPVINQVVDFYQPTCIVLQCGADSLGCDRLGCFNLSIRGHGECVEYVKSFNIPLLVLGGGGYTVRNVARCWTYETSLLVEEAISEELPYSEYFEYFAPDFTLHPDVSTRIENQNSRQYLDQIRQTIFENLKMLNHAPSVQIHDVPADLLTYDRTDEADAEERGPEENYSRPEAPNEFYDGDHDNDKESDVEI

Row | SMILES | IC50 [1] [nM] | IC50 [2] [nM] | IC50 [3] [nM] | IC50 [4] [nM]
1 | O=C(NO)c1ccc(CN(Cc2ccccc2F)S(=O)(=O)c2cc(F)c(F)c(F)c2F)cc1 | 241 | 263 | 10 | > 1000
2 | CC(C)(C)c1ccc(CN(Cc2ccc(C(=O)NO)cc2)S(=O)(=O)c2c(F)c(F)c(F)c(F)c2F)cc1 | 68 | 88 | 42 | > 1000
3 | O=C(NO)c1ccc(CN(Cc2ccccc2)S(=O)(=O)c2c(F)c(F)c(F)c(F)c2F)cc1 | 150 | 122 | 9 | > 1000
4 | O=C(NO)c1ccc(CN(Cc2ccccc2)S(=O)(=O)c2cc(F)c(F)c(F)c2F)cc1 | 155 | 115 | 5 | 697
5 | Cc1ccc(CN(Cc2ccc(C(=O)NO)cc2)S(=O)(=O)c2c(F)c(F)c(F)c(F)c2F)cc1 | 101 | 73 | 6 | > 1000
6 | O=C(NO)c1ccc(CN(Cc2cccc(F)c2)S(=O)(=O)c2cc(F)c(F)c(F)c2F)cc1 | 412 | 235 | 14 | > 1000
7 | O=C(NO)c1ccc(CN(Cc2ccc(C(F)(F)F)cc2)S(=O)(=O)c2c(F)c(F)c(F)c(F)c2F)cc1 | > 1000 | > 1000 | 45 | > 1000
8 | O=C(NO)c1ccc(CN(Cc2ccc(F)cc2)S(=O)(=O)c2cc(F)c(F)c(F)c2F)cc1 | 860 | > 1000 | 21 | > 1000
9 | O=C(NO)c1ccc(CN(Cc2ccccn2)S(=O)(=O)c2cc(F)c(F)c(F)c2F)cc1 | 332 | 941 | 6 | 896
10 | O=C(NO)c1ccc(CNS(=O)(=O)c2c(F)c(F)c(F)c(F)c2F)cc1 | > 1000 | > 1000 |  | > 1000
11 | O=C(NO)c1ccc(CN(Cc2ccncc2)S(=O)(=O)c2cc(F)c(F)c(F)c2F)cc1 | 581 | 472 | 11 | > 1000
12 | O=C(NO)c1ccc(CN(Cc2ccncc2)S(=O)(=O)c2c(F)c(F)c(F)c(F)c2F)cc1 | > 1000 | > 1000 | 14 | > 1000
13 | O=C(CCCCCCC(=O)N/N=C/c1ccc(N(c2ccccc2)c2ccccc2)cc1)NO |  |  | 400 | 
14 | O=C(NO)c1ccc(CN(Cc2ccc(F)cc2)S(=O)(=O)c2c(F)c(F)c(F)c(F)c2F)cc1 | 367 | 787 | 13 | > 1000
15 | CN(C)c1ccc(CN(Cc2ccc(C(=O)NO)cc2)S(=O)(=O)c2c(F)c(F)c(F)c(F)c2F)cc1 | > 1000 | > 1000 | 29 | > 1000
